# Compound activity as filed in PubChem BioAssay.
# Compounds with a hit are over-represented: about 3.7% of the library has one in this group of screens.
# SR-BI uptake up = activators of SR-BI mediated DiI-HDL uptake, primary screen, ldlA[mSR-BI] CHO cells, DiI fluorescence; 3 h; 100 = double the neutral-control signal; activation, % at 12.5 µM; actives 0.096% (n = 320,000);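 active means mean replicate activation of at least 60% and every replicate at or above 60%; inconclusive means mean or all-replicate condition met, but not both; inactive means mean below 60% and not all replicates reaching 60%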;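 further: 0% = median plate neutral-control signal and 100% = twice that signal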
#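 Test system: SR-BI-overexpressing, LDLR-lacking CHO cells; Medium: Ham's F12 with 0.5% BSA, HEPES 25 mM, pH 7.4; Schedule: 3 h, 37 °C; Technique: bottom-read fluorescence, 550/595 nm.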
# GAA850 FXN act = FXN promoter activators, primary screen, cell-based, luciferase luminescence, HEK293 lucGAA850. HEK293 lucGAA850 FXN promoter luciferase reporter, 24 h; percent of 10 µM SAHA response. actives 0.56% (n = 360,000). activation, % at 6 µM. AID 540364, 2011;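 active means activation above the average of all compounds screened plus 3 SD, cutoff fixed separately per campaign, cut at about 7.5% in these data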;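 further: 0% = DMSO wells and 100% = 10 µM SAHA wells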
# AHR activator = AHR activators, primary screen, cell-based, luminescence, luciferase reporter, human. Aryl hydrocarbon receptor (Homo sapiens), P35869. AHR-responsive luciferase reporter cells. AID 2796, 2010. actives 2.5% (n = 320,000). activation, % at 5 µM; in the data active means activation above about 47%;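 further: 0% = vehicle wells and 100% = reference agonist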
# SR-BI HDL uptake = inhibitors of SR-BI mediated HDL lipid uptake, primary screen, ldlA[mSR-BI] cells, fluorescence, single point; Scavenger receptor class B member 1 (Mus musculus), Q61009; inhibition, % at 12.5 µM; ldlA[mSR-BI] CHO cells, DiI-HDL uptake fluorescence, 3 h; AID 488896, 2010; actives 0.96% (n = 320,000);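 active means mean replicate inhibition of at least 70% and a set share of replicates each scoring 70 or more; inconclusive means meets just one of the two criteria; inactive means fails both criteria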;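 further: 0% = median of neutral control wells and 100% = median of positive control wells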
# JMJD2C inh = inhibitors of GASC-1 histone demethylase, primary screen, biochemical, fluorescence, DELFIA europium; AID 2099, 2009; inhibition, % at 2.35 µM; GST-JMJD2C(1-420) H3K9me3 demethylation; actives 0.069% (n = 330,000);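 active means more than half of a compound's replicate wells show inhibition beyond 50%, single wells judged on their own value; inconclusive means some, but no more than half, of replicates pass 50% inhibition; inactive means no replicate passes 50% inhibition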;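 further: signal counts dimethyl H3K9 product captured on neutravidin plate; 0% = median of DMSO wells and 100% = 0.3 times that DMSO median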
# Target sequence (Q9H3R0 1-420 limits assumed): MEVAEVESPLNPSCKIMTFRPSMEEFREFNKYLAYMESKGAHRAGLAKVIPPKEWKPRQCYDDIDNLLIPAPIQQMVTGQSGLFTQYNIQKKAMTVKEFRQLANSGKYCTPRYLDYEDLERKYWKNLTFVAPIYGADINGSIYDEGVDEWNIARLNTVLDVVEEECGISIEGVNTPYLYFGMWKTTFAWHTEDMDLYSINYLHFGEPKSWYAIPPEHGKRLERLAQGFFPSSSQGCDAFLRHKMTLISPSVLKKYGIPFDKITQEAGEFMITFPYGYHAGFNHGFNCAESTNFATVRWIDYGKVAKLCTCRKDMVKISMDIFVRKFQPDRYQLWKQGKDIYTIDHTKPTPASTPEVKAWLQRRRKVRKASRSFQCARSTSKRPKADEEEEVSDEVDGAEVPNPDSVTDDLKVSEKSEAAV
# Starred values were filed as active, the others as inactive; i = inactive; ? = inconclusive; . = no result shown.
SMILES,SR-BI uptake up,GAA850 FXN act,AHR activator,SR-BI HDL uptake,JMJD2C inh
COc1ccc(C(=O)c2ccc(N3CCOCC3)c([N+](=O)[O-])c2)cc1,-80,-1,-2,80*,-9
COc1cccc(-c2nc(-c3ccc(NC(=O)Cc4ccccc4OC)cc3)no2)c1,-78,1,.,78*,.
Cc1ccc(CNC(=O)C2CCCN(c3nc4ccsc4c(=O)s3)C2)cc1 (stereo not drawn),.,1,-1,.,5
Cc1[nH]c2ccc3ccccc3c2c(=O)c1C/C=C/Cl,2,0,47*,-2,8
COc1ccc(NC(=S)N(CCO)Cc2cc3c(C)cc(C)cc3[nH]c2=O)cc1,.,3,59*,.,1
CCn1cnc2cc(NCc3nc4ccccc4n3Cc3ccccc3)ccc21,-1,-3,73*,1,-5
COc1ccc(NC(=O)c2c(N)no[n+]2[O-])cc1,27,0,18,-27,-1
COc1cc(C(=O)NCCOc2cc(C)cc(C)c2)c(Br)c(OC)c1OC,-43,-1,16,43,3
C[C@H]1CCCCO[C@H](CN(C)CC2CCCCC2)[C@@H](C)CN([C@@H](C)CO)C(=O)c2cc(NS(=O)(=O)c3ccccc3)ccc2O1,.,-4,.,.,.
Cc1ccc(-c2ccccc2)n1-c1ccc(C(=O)O)cc1,15,3,-1,-15,-9
Cn1cc(C(=O)N2CCN(c3ccccc3)CC2)c(=O)c2cc(S(=O)(=O)N3CCOCC3)ccc21,-5,-2,0,5,2
NCC(c1ccc(Cl)cc1Cl)c1c[nH]c2ccccc12 (stereo not drawn),18,-1,65*,-18,-14
COc1ccc(/C=C/C(=O)NCC(=O)N/N=C(/CCC(=O)O)c2ccccc2)cc1,-11,-1,0,11,0
O=C(NCCCNC(=O)c1c(F)cccc1F)c1c(F)cccc1F,-78,-1,1,78*,9
CCOC(=O)c1c(C)[nH]c(C2=NNC(=Nc3cccc(Cl)c3)SC2)c1C,.,.,120*,.,-17
O=C(O)C1=C[C@H](c2ccc(C(F)(F)F)cc2)C[C@H](OCCCCO)O1,18,-1,3,-18,-1
COc1ccc(NC(=O)CSc2ccc([N+](=O)[O-])cc2)cc1S(=O)(=O)N1CCOCC1,-20,-1,1,20,.
Cc1cc(NC(=O)C(C)SCC(=O)OCc2ccc([N+](=O)[O-])cc2)no1 (stereo not drawn),20,1,0,-20,1
Cc1ccc(S(C)(=O)=O)cc1C(=O)Nc1cccc(S(=O)(=O)N2CCCCCC2)c1,-80,1,0,80*,-4
O=S(=O)(Nc1nc2ccccc2nc1NCC1CCCO1)c1cc(Cl)ccc1Cl (stereo not drawn),.,0,2,.,-3
C/C(=N\NC(=S)NC(C)C)c1ccc2c(c1)OCCO2,-20,2,11,20,8
Cc1ccccc1C(=O)Nc1ccccc1C(=O)N/N=C\c1ccco1,-6,-1,7,6,-2
CN(C(=O)c1ccccc1C(=O)OCC(=O)Nc1cccc(Br)c1)c1ccccc1,-6,1,0,6,4
Cc1nn(Cc2ccc(Cl)c(Cl)c2)c(C)c1NC(=O)c1cn(-c2ccccc2)nc1-c1ccccc1,-29,2,5,29,3
CCN(C(=O)/C=C/c1ccc2c(c1)OCO2)c1ccccc1,7,-1,70*,-7,0
SMILES,SR-BI uptake up,GAA850 FXN act,AHR activator,SR-BI HDL uptake,JMJD2C inh
N=C(N)c1ccc(N=Nc2c(O)ccc3c2[nH]c2ccccc23)cc1,-55,0,.,55,.
Cn1nc(-c2ccccn2)nc2c(=O)n(C)c(=O)nc1-2,14,-18,-14,6,54*
CCC(=O)N1CCN(c2ccccc2NC(=S)NC(=O)c2cccc([N+](=O)[O-])c2)CC1,-70,2,29,70*,20
Cc1[nH][nH]c(=O)c1C(c1c(C)[nH][nH]c1=O)c1cn(C)c2ccccc12,6,0,.,-6,.
Cc1ccc(-c2nc3cnccn3c2Nc2ccc3c(c2)OCO3)o1,-14,3,53*,14,7
O=C(COc1ccccc1F)NCC(c1ccc(F)cc1)N1CCOCC1 (stereo not drawn),4,2,2,-4,-3
COc1ccc(NC(=O)c2cc(-c3ccc(OC)c(OC)c3)nc3ccccc23)c(OC)c1,-95,2,9,95*,4
CC(=O)c1cccc(Nc2cc(C)nc3c(C)cccc23)c1,0,1,50*,0,3
NC(=S)NN=C(c1ccc(Br)cc1)C1CC1,-79,-2,.,79*,.
C/C(=N\Nc1cc(C)nc(-c2ccccc2)n1)c1cccc([N+](=O)[O-])c1,-77,2,6,77*,8
Cc1cc(N2CCC(C)CC2)nc(-c2ccccc2O)n1,.,-2,8,.,6
C/C(=N\Nc1ccc(C(=O)O)cc1)c1ccc2c(c1)Nc1ccccc1S2,.,4,68*,.,21
O=[N+]([O-])c1cccc(/C=C2\CCC(/C=N/Nc3ccc4ccccc4n3)=C2N2CCOCC2)c1,-88,-1,13,88*,-1
O=C(COc1ccccc1)Nc1ccccc1N1CCN(c2ccc(F)cc2)CC1,-80,-1,0,80*,-2
CCn1c(C)c(C)c2cc(C(=O)NCCCN3CCCCCC3)ccc21,-57,3,2,57,-6
COc1ccc(NC(=O)c2cc(Cl)ccc2NC(=O)c2ccco2)c(OC)c1,-74,-1,36,74*,1
Cc1ccc(C#N)c(SCC(=O)Nc2nccs2)n1,-3,1,63*,3,3
Cc1nc2ccccc2nc1SCC(=O)c1ccccc1,-8,4,48*,8,8
O=C(Nc1ccc(N2CCCCCC2)cc1)c1cccc(S(=O)(=O)N2CCOCC2)c1,-71,-2,5,71*,.
O=C(N/N=C\c1cc(Cl)ccc1O)c1ccc(S(=O)(=O)N2CCCCC2)cc1,-135,-5,28,135*,35
O=C(/C=C/c1cccc([N+](=O)[O-])c1)c1ccc([N+](=O)[O-])o1,-33,-14,-2,33,4
COc1ccc(Oc2nnnn2-c2ccccc2)cc1,-6,3,4,6,16
O=C1c2cccc3cccc(c23)C(=O)N1CCc1ccccc1,-26,6,53*,26,-1
